Article PMC7744370 (European journal of medicinal chemistry, 2020)
One block for each compound: values may come before it.

Legend:
dopamine transporter = dopamine transporter (Homo sapiens, UniProt Q01959); experiment: NIMH PDSP binding assay at dopamine transporter
[1] = test system: GPCRs expressed in the brain; experiment: Primary binding assay at selected CNS receptors; details: 10 μM
Method in brief: (§1)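 […] primary binding screen across a panel of brain-expressed CNS receptors, including GPCRs, with test compound at 10 μM. The read-out is % inhibition of binding at each receptor, reported as mean ± SEM of four independent experiments. Receptors are grouped by >50% and >90% inhibition.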

[2] = test system: MDA-MB-231 triple-negative breast cancer cells; experiment: MTT cytotoxicity assay on MDA-MB-231 cells; format: cell-based, human
Method in brief: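 MDA-MB-231 cells were kept in DMEM with 10% heat-inactivated FBS and antibiotic-antimycotic at 37 °C, 5% CO2, and tested for mycoplasma. Cells were seeded at 8000/well, grown 24 h, then screened at 20 μM. Dose series of 0–25 μM were given in 2% FBS DMEM with 0.1% final DMSO for 48 h. MTT (0.5 mg/mL) was added for 2 h at 37 °C, formazan dissolved in DMSO and read at 570 nm. IC50 was fitted from three independent experiments.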

[3] = Liver microsomal stability; format: in vitro ADME; details: rat liver microsomes, up to 60 minutes, compared with PFL
Method in brief: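 Pooled male Sprague-Dawley rat liver microsomes were diluted to a 6.2% mixture in warm potassium-phosphate buffer. Test compound, diluted to 5 μM from a DMSO stock, was mixed with NADPH regenerating solution and prewarmed to 37 °C. Microsomes were then added and incubated 1 h at 37 °C with shaking. Aliquots at 0, 5, 15, 30 and 60 min were quenched in ice-cold acetonitrile, centrifuged at 4 °C and analysed by LC-MS/MS. Percent remaining was calculated from peak-area ratios versus T=0. Results are mean ± SEM, three experiments in triplicate.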

caspase-3 = experiment: Caspase-3 cleavage; format: cell-based, human; details: MDA-MB-231
Method in brief: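 MDA-MB-231 cells, grown in DMEM with 10% heat-inactivated FBS at 37 °C and 5% CO2, were exposed to test compound for 48 h and lysed on ice in RIPA buffer with protease/phosphatase inhibitors. Equal protein was run on SDS-PAGE and blotted to PVDF. Blots were probed for cleaved caspase-3 and total caspase-3 (1:1000), with β-tubulin (1:2000) as loading control. Detection used goat anti-rabbit HRP secondary and chemiluminescence; bands were quantified by densitometry.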

MDA-MB-231 cells [4] = experiment: Induction of apoptosis in MDA-MB-231 cells; format: cell-based, human; details: 1 μM, 48 hours
FGFR1 = experiment: pFGFR1 immunoblot in MDA-MB-231 cells with and without bFGF; format: cell-based, human; details: 3 μM and 6 μM, in the presence of bFGF, 48 hours
Method in brief: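 Phospho-FGFR1 (1:1000) western blot used MDA-MB-231 lysates after 48 h exposure to test compound, with or without the natural ligand bFGF. Lysis was on ice in RIPA buffer with protease/phosphatase inhibitors, followed by SDS-PAGE of equal protein and transfer to PVDF. β-tubulin (1:2000) served as loading control. Detection used HRP anti-rabbit secondary and chemiluminescence, then band densitometry; n = 3.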

MDA-MB-231 cells [5] = experiment: Cell cycle analysis in MDA-MB-231 cells; format: cell-based, human
[6] = In vivo BBB permeability, plasma and brain distribution by LC-MS/MS; design: species or system C57 mice
Method in brief: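 Male and female C57 mice, 8 weeks old and about 20 g, received a single i.p. 10 mg/kg dose of test compound in 2.5% ethanol, 2.5% DMSO, 5% Tween 80, 25% PEG 400 and 65% PBS. Blood was drawn under anaesthesia at 0, 0.5, 1, 6, 24 and 48 h. Brains were taken after cardiac perfusion and homogenised in PBS (1:3 w/v). Samples were acetonitrile-precipitated with internal standard and quantified by positive-ESI MRM LC-MS/MS against blank-matrix calibration curves. Results are mean ± SEM of 2–4 experiments.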

[7] = test system: dopamine receptors (subtypes D1-D5); experiment: Primary binding assay at dopamine receptors; details: 10 μM
Method in brief: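 Primary binding screen across a CNS GPCR panel, run through the NIMH screening programme at UNC Chapel Hill. Test compound at 10 μM; read-out is % inhibition as mean ± SEM of four independent experiments. Ki was not evaluated for receptors with under 50% activity.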

serotonin receptors = experiment: Primary binding assay at serotonin receptors; details: 10 μM
Method in brief: as §1

Chain of dopamine transporter (Q01959 whole entry): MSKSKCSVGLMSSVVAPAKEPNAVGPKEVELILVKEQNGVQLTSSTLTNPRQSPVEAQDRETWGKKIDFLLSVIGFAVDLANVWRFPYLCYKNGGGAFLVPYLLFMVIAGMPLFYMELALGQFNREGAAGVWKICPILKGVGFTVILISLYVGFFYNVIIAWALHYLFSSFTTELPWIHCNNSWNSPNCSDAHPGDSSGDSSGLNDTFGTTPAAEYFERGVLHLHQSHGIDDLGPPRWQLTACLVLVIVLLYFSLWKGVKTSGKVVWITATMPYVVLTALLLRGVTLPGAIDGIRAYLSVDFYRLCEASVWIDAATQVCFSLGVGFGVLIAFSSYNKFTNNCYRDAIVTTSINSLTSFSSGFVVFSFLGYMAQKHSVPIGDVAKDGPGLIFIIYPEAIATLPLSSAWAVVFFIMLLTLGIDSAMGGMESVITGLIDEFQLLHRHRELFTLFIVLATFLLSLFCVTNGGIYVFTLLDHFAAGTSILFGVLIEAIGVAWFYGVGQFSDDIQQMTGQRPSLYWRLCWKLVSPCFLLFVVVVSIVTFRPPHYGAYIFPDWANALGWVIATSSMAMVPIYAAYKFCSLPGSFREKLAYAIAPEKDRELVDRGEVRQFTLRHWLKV

- decrease in affinity to DAT compared to 4l (dopamine transporter): 100 fold
SMILES: CC(=O)Nc1cc(NC(=O)NCCCCC(c2ccc(F)cc2)c2ccc(F)cc2)ccc1Cl [4o, N-(5-(3-(5,5-bis(4-fluorophenyl)pentyl)ureido)-2-chlorophenyl)acetamide]

- DAT inhibitory activity (in words) (dopamine transporter): inactive as a DAT inhibitor
SMILES: CN(CCCCC(c1ccc(F)cc1)c1ccc(F)cc1)C(=O)N(C)c1ccc(Cl)c(C(F)(F)F)c1 [compound 15, 1-(5,5-bis(4-fluorophenyl)pentyl)-3-(4-chloro-3-(trifluoromethyl)phenyl)-1,3-dimethylurea]

- number of receptors (GPCRs) inhibited at the level above 50% [1]: 28
SMILES: OC1(c2ccc(Cl)c(C(F)(F)F)c2)CCN(CCCC(c2ccc(F)cc2)c2ccc(F)cc2)CC1 [PFL, penfluridol]

SMILES: O=C(NCCCCC(c1ccc([N+](=O)[O-])cc1)c1ccc([N+](=O)[O-])cc1)Nc1ccc(Cl)c(C(F)(F)F)c1 [8g, 1-(5,5-bis(4-nitrophenyl)pentyl)-3-(4-chloro-3-(trifluoromethyl)phenyl)urea]
- optimization of cytotoxicity relative to hit molecule 4a [2]: 6 fold

- DAT inhibitory activity (in words) (dopamine transporter): abolished DAT activity
SMILES: O=C(Nc1ccc(Cl)c(C(F)(F)F)c1)N1CCC(CC(c2ccc(F)cc2)c2ccc(F)cc2)CC1 [19b, 4-(2,2-bis(4-fluorophenyl)ethyl)-N-(4-chloro-3-(trifluoromethyl)phenyl) piperidine-1 carboxamide]

- metabolic stability in liver microsomes [3]: preferred metabolic stability over PFL
SMILES: O=C(NCCCCC(c1ccc(F)cc1)c1ccc(F)cc1)Nc1ccc(Cl)c(C(F)(F)F)c1 [4l, 1-(5,5-bis(4-fluorophenyl)pentyl)-3-(4-chloro-3-(trifluoromethyl)phenyl)urea]

SMILES: O=C(NCCCCC(c1ccc(F)cc1)c1ccc(F)cc1)Nc1ccc([N+](=O)[O-])c(C(F)(F)F)c1 [4q, 1-(5,5-bis(4-fluorophenyl)pentyl)-3-(4-nitro-3-(trifluoromethyl)phenyl)urea]
- caspase-3 cleavage and activation (caspase-3): capable of caspase-3 cleavage and activation
- metabolic stability in liver microsomes [3]: preferred metabolic stability over PFL
- induction of apoptosis (MDA-MB-231 cells [4]): significant induction of apoptosis
- phosphorylation of FGFR1 (FGFR1): completely abrogated phosphorylation of FGFR1
- effect on cell cycle (MDA-MB-231 cells [5]): did not affect the cell cycle

- Tmax ([6]; both, C57, mouse, in vivo, ip, 10 mg/kg): 1 h
- ability to cross the BBB in vivo ([6]; mice, 10 mg/kg i.p.): retained activity to cross the BBB
- peak concentration ([6]; mice, 10 mg/kg single i.p., plasma and brain (Fig. 3)): approximately 1000 nM
- interaction with dopamine receptors (subtypes D1-D5) [7]: no significant interaction
SMILES: O=C(NCCCCC(c1ccc(F)cc1)c1ccc(F)cc1)Nc1ccc(Cl)cc1 [4a, 1-(5,5-bis(4-fluorophenyl)pentyl)-3-(4-chlorophenyl)urea]
- activity at serotonin receptors (serotonin receptors): no activity at serotonin receptors, except for 5HT-2C
